In ChEMBL document CHEMBL1926569, “Novel (E)-1-(4-methyl-2-(alkylamino)thiazol-5-yl)-3-arylprop-2-en-1-ones as potent antimicrobial agents” (2011):

How the values were obtained:
[1] = tested on: Staphylococcus aureus; experiment: Antibacterial activity against Staphylococcus aureus ATCC 6538 after 24 hrs by microdilution method; type: functional; conditions: ATCC 6538, 24 h
How it was run: (§1)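 Broth microdilution in 96-well plates. Bacterial suspensions were adjusted in sterile saline to 1.0 × 10⁵ CFU/ml, prepared daily and kept at 4 °C. Compound was added to LB broth with 1.0 × 10⁴ CFU per well and shaken at 160 rpm for 24 h at […] (so in the source). MIC is the lowest concentration with no visible growth under a binocular microscope. OD655 was also read. Duplicate, repeated three times.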

[2] = tested on: Bacillus cereus; experiment: Antibacterial activity against clinical isolate of Bacillus cereus after 24 hrs by microdilution method; type: functional; how it was run: as §1
[3] = tested on: Micrococcus flavus; experiment: Antibacterial activity against Micrococcus flavus ATCC 10240 after 24 hrs by microdilution method; type: functional; conditions: ATCC 10240, 24 h; how it was run: as §1
[4] = tested on: Listeria monocytogenes; experiment: Antibacterial activity against Listeria monocytogenes NCTC 7973 after 24 hrs by microdilution method; type: functional; conditions: NCTC 7973, 24 h; how it was run: as §1
[5] = tested on: Pseudomonas aeruginosa; experiment: Antibacterial activity against Pseudomonas aeruginosa ATCC 27853 after 24 hrs by microdilution method; type: functional; conditions: ATCC 27853, 24 h; how it was run: as §1
[6] = tested on: Salmonella typhimurium; experiment: Antibacterial activity against Salmonella Typhimurium ATCC 13311 after 24 hrs by microdilution method; type: functional, Salmonella enterica subsp. enterica serovar Typhimurium; conditions: Salmonella enterica, ATCC 13311, 24 h; how it was run: as §1
[7] = tested on: Escherichia coli; experiment: Antibacterial activity against Escherichia coli ATCC 35210 after 24 hrs by microdilution method; type: functional; conditions: ATCC 35210, 24 h; how it was run: as §1
[8] = tested on: Enterococcus faecalis; experiment: Antibacterial activity against Enterococcus faecalis isolated from human after 24 hrs by microdilution method; type: functional; how it was run: as §1
[9] = tested on: Staphylococcus aureus; experiment: Antibacterial activity against Staphylococcus aureus ATCC 6538 incubated for 24 hrs followed by serial sub-cultivation for 24 hrs by microdilution method; type: functional; conditions: ATCC 6538, 24 h
How it was run: (§2)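 MBC: after the 24 h LB broth microdilution (1.0 × 10⁴ CFU per well, 160 rpm), wells were serially sub-cultured into fresh broth plates and incubated a further 24 h. MBC is the lowest concentration with no visible growth, taken as 99.5% killing of the original inoculum. Duplicate, repeated three times.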

[10] = tested on: Bacillus cereus; experiment: Antibacterial activity against clinical isolate of Bacillus cereus incubated for 24 hrs followed by serial sub-cultivation for 24 hrs by microdilution; type: functional; how it was run: as §2
[11] = tested on: Micrococcus flavus; experiment: Antibacterial activity against Micrococcus flavus ATCC 10240 incubated for 24 hrs followed by serial sub-cultivation for 24 hrs by microdilution; type: functional; conditions: ATCC 10240, 24 h; how it was run: as §2
[12] = tested on: Listeria monocytogenes; experiment: Antibacterial activity against Listeria monocytogenes NCTC 7973 incubated for 24 hrs followed by serial sub-cultivation for 24 hrs by microdilution; type: functional; conditions: NCTC 7973, 24 h; how it was run: as §2
[13] = tested on: Pseudomonas aeruginosa; experiment: Antibacterial activity against Pseudomonas aeruginosa ATCC 27853 incubated for 24 hrs followed by serial sub-cultivation for 24 hrs by microdilution; type: functional; conditions: ATCC 27853, 24 h; how it was run: as §2
[14] = tested on: Salmonella typhimurium; experiment: Antibacterial activity against Salmonella Typhimurium ATCC 13311 incubated for 24 hrs followed by serial sub-cultivation for 24 hrs by microdilution; type: functional, Salmonella enterica subsp. enterica serovar Typhimurium; conditions: Salmonella enterica, ATCC 13311, 24 h; how it was run: as §2
[15] = tested on: Escherichia coli; experiment: Antibacterial activity against Escherichia coli ATCC 35210 incubated for 24 hrs followed by serial sub-cultivation for 24 hrs by microdilution; type: functional; conditions: ATCC 35210, 24 h; how it was run: as §2
[16] = tested on: Enterococcus faecalis; experiment: Antibacterial activity against Enterococcus faecalis isolated from human incubated for 24 hrs followed by serial sub-cultivation for 24 hrs by microdilution; type: functional; how it was run: as §2
[17] = tested on: Aspergillus ochraceus; experiment: Antifungal activity against Aspergillus ochraceus ATCC 12066 after 72 hrs by serial dilution technique; type: functional; conditions: ATCC 12066, 72 h
How it was run: (§3)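 Modified microdilution in 96-well plates. Fungi were kept on malt agar at 4 °C. Spores were washed off in sterile 0.85% saline with 0.1% Tween 80. Compounds were dissolved at 1 mg/ml in 5% DMSO with 0.1% Tween 80 and added to malt broth with inoculum. Plates were shaken at 160 rpm for 72 h at 28 °C. Duplicate, repeated three times.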

[18] = tested on: Aspergillus niger; experiment: Antifungal activity against Aspergillus niger ATCC 6275 after 72 hrs by serial dilution technique; type: functional; conditions: ATCC 6275, 72 h; how it was run: as §3
[19] = tested on: Aspergillus flavus; experiment: Antifungal activity against Aspergillus flavus ATCC 9643 after 72 hrs by serial dilution technique; type: functional; conditions: ATCC 9643, 72 h; how it was run: as §3
[20] = tested on: Talaromyces funiculosus; experiment: Antifungal activity against Penicillium funiculosum ATCC 36839 after 72 hrs by serial dilution technique; type: functional; conditions: ATCC 36839, 72 h; how it was run: as §3
[21] = tested on: Penicillium ochrochloron; experiment: Antifungal activity against Penicillium ochrochloron ATCC 9112 after 72 hrs by serial dilution technique; type: functional; conditions: ATCC 9112, 72 h; how it was run: as §3
[22] = tested on: Trichoderma viride; experiment: Antifungal activity against Trichoderma viride IAM 5061 after 72 hrs by serial dilution technique; type: functional; conditions: IAM 5061, 72 h; how it was run: as §3
[23] = tested on: Candida albicans; experiment: Antifungal activity against Candida albicans isolated from human after 72 hrs by serial dilution technique; type: functional; how it was run: as §3
[24] = tested on: Aspergillus ochraceus; experiment: Antifungal activity against Aspergillus ochraceus ATCC 12066 incubated for 72 hrs followed by serial sub-cultivation for 72 hrs by serial dilution technique; type: functional; conditions: ATCC 12066, 72 h
How it was run: (§4)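 MFC: material from 72 h malt broth microdilution wells was serially sub-cultured into fresh broth plates and incubated a further 72 h at 28 °C. Fungicidal concentration is taken from growth after sub-culture. Duplicate, repeated three times.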

[25] = tested on: Aspergillus fumigatus; experiment: Antifungal activity against Aspergillus fumigatus isolated from human incubated for 72 hrs followed by serial sub-cultivation for 72 hrs by serial dilution technique; type: functional; how it was run: as §4
[26] = tested on: Aspergillus niger; experiment: Antifungal activity against Aspergillus niger ATCC 6275 incubated for 72 hrs followed by serial sub-cultivation for 72 hrs by serial dilution technique; type: functional; conditions: ATCC 6275, 72 h; how it was run: as §4
[27] = tested on: Aspergillus flavus; experiment: Antifungal activity against Aspergillus flavus ATCC 9643 incubated for 72 hrs followed by serial sub-cultivation for 72 hrs by serial dilution technique; type: functional; conditions: ATCC 9643, 72 h; how it was run: as §4
[28] = tested on: Talaromyces funiculosus; experiment: Antifungal activity against Penicillium funiculosum ATCC 36839 incubated for 72 hrs followed by serial sub-cultivation for 72 hrs by serial dilution technique; type: functional; conditions: ATCC 36839, 72 h; how it was run: as §4
[29] = tested on: Penicillium ochrochloron; experiment: Antifungal activity against Penicillium ochrochloron ATCC 9112 incubated for 72 hrs followed by serial sub-cultivation for 72 hrs by serial dilution technique; type: functional; conditions: ATCC 9112, 72 h; how it was run: as §4
[30] = tested on: Trichoderma viride; experiment: Antifungal activity against Trichoderma viride IAM 5061 incubated for 72 hrs followed by serial sub-cultivation for 72 hrs by serial dilution technique; type: functional; conditions: IAM 5061, 72 h; how it was run: as §4
[31] = tested on: Candida albicans; experiment: Antifungal activity against Candida albicans isolated from human incubated for 72 hrs followed by serial sub-cultivation for 72 hrs by serial dilution technique; type: functional; how it was run: as §4
[32] = tested on: Pseudomonas aeruginosa; experiment: Ratio of ampicillin MIC to compound MIC for Pseudomonas aeruginosa ATCC 27853; type: functional
[33] = tested on: Aspergillus ochraceus; experiment: Ratio of bifonazole to compound for Aspergillus ochraceus ATCC 12066; type: functional
[34] = tested on: Aspergillus niger; experiment: Ratio of bifonazole to compound for Aspergillus niger ATCC 6275; type: functional
[35] = tested on: Talaromyces funiculosus; experiment: Ratio of bifonazole to compound for Penicillium funiculosum ATCC 36839; type: functional
[36] = tested on: Penicillium ochrochloron; experiment: Ratio of bifonazole to compound for Penicillium ochrochloron ATCC 9112; type: functional
[37] = tested on: Trichoderma viride; experiment: Ratio of bifonazole to compound for Trichoderma viride IAM 5061; type: functional
[38] = tested on: Candida albicans; experiment: Ratio of bifonazole to compound for Candida albicans isolated from human; type: functional
[39] = tested on: Aspergillus ochraceus; experiment: Ratio of ketoconazole to compound for Aspergillus ochraceus ATCC 12066; type: functional
[40] = tested on: Aspergillus fumigatus; experiment: Ratio of ketoconazole to compound for Aspergillus fumigatus isolated from human; type: functional
[41] = tested on: Penicillium ochrochloron; experiment: Ratio of ketoconazole to compound for Penicillium ochrochloron ATCC 9112; type: functional
[42] = tested on: Candida albicans; experiment: Ratio of ketoconazole to compound for Candida albicans isolated from human; type: functional
[43] = tested on: Aspergillus ochraceus; experiment: Antifungal activity against Aspergillus ochraceus after 72 hrs by serial dilution technique

CCNc1nc(C)c(C(=O)/C=C/c2cccc([N+](=O)[O-])c2)s1
31.5 µM: MIC [20] | MIC [23]
94.6 µM: MIC [1] | MIC [4] | MBC [9] | MBC [11] | MBC [12]
10: Ratio [32] | Ratio [33] | Ratio [34] | Ratio [35] | Ratio [36] | Ratio [37] | Ratio [38] | Ratio [39] | Ratio [40] | Ratio [41] | Ratio [42]
78.9 µM: MIC [5] | MBC [13] | MBC [15]
78.8 µM: MFC [24] | MFC [25] | MFC [26] | MFC [27] | MFC [29]
47.3 µM: MIC [2] | MIC [6] | MIC [8] | MIC [22]
63.1 µM: MIC [3] | MIC [7] | MBC [10] | MBC [14] | MBC [16] | MIC [17] | MIC [18] | MIC [19] | MIC [21] | MFC [28] | MFC [30] | MFC [31] | MIC [43]
